Results as given in ChEMBL document CHEMBL1629563, “Pharmacokinetic and safety evaluation of BILR 355, a second-generation nonnucleoside reverse transcriptase inhibitor, in healthy volunteers” (Antimicrob Agents Chemother, 2008).

What was measured:
[1] = Mean residence time in healthy human at 87.5 mg, po administered as single dose coadministered with 100 mg of ritonavir; type: ADME, organism-based; details: in vivo
[2] = Drug excretion in healthy human urine assessed as unchanged drug in high fat fed healthy human at 50 mg, po administered as single dose coadministered with 100 mg of ritonavir by high-pressure liquid chromatography-tandem mass spectrometry/mass spectrometry method; type: ADME, organism-based; details: read-out: Drug uptake
How it was run: (§1)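 Ritonavir 100 mg was given 10 h before and with one oral dose of BILR 355 in PEG solution. Urine was collected by weight as predose blank, then 0-6, 6-24 and 24-72 h, stored at −20°C and assayed by LC-MS/MS. fe = unchanged drug excreted (Ae) as a percentage of dose. Line 50: high-fat breakfast 30 min before dosing.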

[3] = AUC (0 to last) in healthy human at 87.5 mg, po administered as single dose coadministered with 100 mg of ritonavir; type: ADME, organism-based; set-up: dose 87.5 mg, route oral, time 0 - last; details: plasma
How it was run: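 Healthy male volunteers, fasted. Ritonavir 100 mg given 10 h before and again together with single oral BILR 355 in PEG solution. EDTA plasma sampled predose to 144 h. LC-MS/MS assay after protein precipitation. Noncompartmental analysis, AUC by linear up/log down trapezoidal rule; Vss = CL/F·(MRTp.o. − 1/Ka).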

Homo sapiens [4] = assay: Toxicity in healthy human assessed as occurrence of herpes simplex at 12.5 mg, po administered as single dose relative to control; type: organism-based; details: in vivo
[5] = AUC (0 to last) in healthy human at 75 mg, po administered as single dose; type: ADME, organism-based; set-up: dose 75 mg, time 0 - last, route oral; details: plasma
How it was run: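 Healthy male volunteers, six active plus two placebo per dose group, single oral dose in PEG solution with 200 ml water after overnight fast; breakfast 60 to 90 min post-dose. EDTA plasma sampled predose to 144 h. Assayed by validated LC-MS/MS after protein precipitation. Noncompartmental analysis, AUC by linear up/log down trapezoidal rule; Vss = CL/F·(MRTp.o. − 1/Ka).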

[6] = Renal clearance in healthy human at 100 mg, po administered as single dose by high-pressure liquid chromatography-tandem mass spectrometry/mass spectrometry method; type: ADME, organism-based, Kidney; details: in vivo, read-out: CL_renal (converted)
[7] = Apparent oral clearance in high fat fed healthy human at 50 mg, po administered as single dose coadministered with 100 mg of ritonavir; type: ADME, organism-based; details: in vivo
How it was run: (§2)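 Fed cohort of 6 healthy men given an FDA-type high-fat breakfast (about 150, 250 and 500 to 600 cal from protein, carbohydrate and fat) 30 min before dosing. Ritonavir 100 mg given 10 h earlier and again with the single oral dose in PEG solution. Plasma sampled to 144 h, LC-MS/MS, noncompartmental analysis.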

[8] = Drug excretion in healthy human urine assessed as unchanged drug at 25 mg, po administered as single dose by high-pressure liquid chromatography-tandem mass spectrometry/mass spectrometry method; type: ADME, organism-based; details: read-out: Drug uptake
How it was run: (§3)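 Urine was collected by weight after one oral dose of BILR 355 in PEG solution in fasted healthy males. Intervals were predose blank, 0-6, 6-24 and 24-72 h, with the bladder voided before each. Aliquots were stored at −20°C and assayed by LC-MS/MS. fe = amount of unchanged drug excreted (Ae) as a percentage of the administered dose.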

Homo sapiens [9] = assay: Toxicity in healthy human assessed as occurrence of frequent bowel movements at 100 mg, po administered as single dose relative to control; type: organism-based; details: in vivo
[10] = Half life in healthy human at 87.5 mg, po administered as single dose coadministered with 100 mg of ritonavir; type: ADME, organism-based; details: in vivo
[11] = Tmax in healthy human at 62.5 mg, po administered as single dose coadministered with 100 mg of ritonavir; type: ADME, organism-based; details: in vivo
[12] = Apparent volume of distribution in terminal phase in high fat fed healthy human at 50 mg, po administered as single dose coadministered with 100 mg of ritonavir; type: ADME, organism-based; details: in vivo, read-out: Vz/F
How it was run: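 Fed cohort: healthy males ate an FDA-recipe high-fat breakfast (about 150/250/500-600 cal from protein/carbohydrate/fat) 30 min before a 50 mg oral dose of BILR 355 in PEG solution. Ritonavir 100 mg was given 10 h before and with the dose. Plasma was sampled over 144 h and assayed by LC-MS/MS. Noncompartmental analysis gave Cmax and Vz/F. Vss/F = CL/F·(MRTp.o. − 1/Ka).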

Homo sapiens [13] = assay: Ratio of half life in human at 50 mg, po in presence of 100 mg of ritonavir to half life in human at 50 mg, po; type: ADME, organism-based; details: in vivo
[14] = Drug excretion in healthy human urine assessed as unchanged drug at 75 mg, po administered as single dose by high-pressure liquid chromatography-tandem mass spectrometry/mass spectrometry method; type: ADME, organism-based; details: read-out: Drug uptake; how it was run: as §3
[15] = Mean residence time in healthy human at 25 mg, po administered as single dose; type: ADME, organism-based; details: in vivo
[16] = Half life in healthy human at 5 mg, po administered as single dose coadministered with 100 mg of ritonavir; type: ADME, organism-based; details: in vivo
Homo sapiens [17] = assay: Toxicity in healthy human assessed as occurrence of migraine at 100 mg, po administered as single dose relative to control; type: organism-based; details: in vivo
Homo sapiens [18] = assay: Toxicity in healthy human assessed as occurrence of maculopapular rash at 100 mg, po administered as single dose relative to control; type: organism-based; details: in vivo
[19] = Tmax in healthy human at 5 mg, po administered as single dose coadministered with 100 mg of ritonavir; type: ADME, organism-based; details: in vivo
Homo sapiens [20] = assay: Ratio of Cmax in human at 50 mg, po in presence of 100 mg of ritonavir to Cmax in human at 50 mg, po; type: ADME, organism-based; details: in vivo
Homo sapiens [21] = assay: Toxicity in healthy human assessed as occurrence of nausea at 5 mg, po administered as single dose relative to control; type: organism-based; details: in vivo
Homo sapiens [22] = assay: Toxicity in healthy human assessed as occurrence of nausea at 25 mg, po administered as single dose relative to control; type: organism-based; details: in vivo
[23] = Drug excretion in healthy human urine assessed as unchanged drug at 62.5 mg, po administered as single dose coadministered with 100 mg of ritonavir by high-pressure liquid chromatography-tandem mass spectrometry/mass spectrometry method; type: ADME, organism-based; details: read-out: Drug uptake; how it was run: as §1
Homo sapiens [24] = assay: Toxicity in healthy human assessed as occurrence of palpitations at 50 mg, po administered as single dose relative to control; type: organism-based; details: in vivo
Homo sapiens [25] = assay: Toxicity in healthy human assessed as occurrence of vomiting at 75 mg, po administered as single dose relative to control; type: organism-based; details: in vivo
[26] = Renal clearance in healthy human at 25 mg, po administered as single dose coadministered with 100 mg of ritonavir by high-pressure liquid chromatography-tandem mass spectrometry/mass spectrometry method; type: ADME, organism-based, Kidney; details: in vivo, read-out: CL_renal (converted)
Homo sapiens [27] = assay: Toxicity in healthy human assessed as occurrence of palpitations at 75 mg, po administered as single dose relative to control; type: organism-based; details: in vivo
[28] = AUC (0 to infinity) in high fat fed healthy human at 50 mg, po administered as single dose coadministered with 100 mg of ritonavir; type: ADME, organism-based; set-up: dose 50 mg, time infinity, route oral; details: plasma; how it was run: as §2
Homo sapiens [29] = assay: Toxicity in healthy human assessed as occurrence of increase in alanine aminotransferase level at 50 mg, po administered as single dose relative to control; type: organism-based; details: in vivo
Homo sapiens [30] = assay: Toxicity in healthy human assessed as occurrence of aphthous stomatitis at 100 mg, po administered as single dose; type: organism-based; details: in vivo
Homo sapiens [31] = assay: Toxicity in healthy human assessed as occurrence of herpes simplex at 100 mg, po administered as single dose relative to control; type: organism-based; details: in vivo

Compound: CCN1c2ncc(CCOc3cc[n+]([O-])c4ccccc34)cc2C(=O)N(C)c2cccnc21 [BILR 355]
- MRT [1]: 14.6 h
- dose excreted [2]: 4.62%
- AUC(0-t) [3]: 11700 ng·h/mL
- Activity (Homo sapiens [4]): 0%
- AUC(0-t) [5]: 763 ng·h/mL
- CL renal [6]: 9.85 mL/min
- CL/F [7]: 104 mL/min
- dose excreted [8]: 0.405%
- Activity (Homo sapiens [9]): 0%
- half-life [10]: 9.61 h
- Tmax [11]: 0.7 h
- Vd/F [12]: 100 L
- Ratio (Homo sapiens [13]): 4.6
- dose excreted [14]: 0.602%
- MRT [15]: 4.52 h
- half-life [16]: 14.7 h
- Activity (Homo sapiens [17]): 0%
- Activity (Homo sapiens [18]): 0%
- Tmax [19]: 5.71 h
- Ratio (Homo sapiens [20]): 2.9
- Activity (Homo sapiens [21]): 0%
- Activity (Homo sapiens [22]): 0%
- dose excreted [23]: 5.05%
- Activity (Homo sapiens [24]): 0%
- Activity (Homo sapiens [25]): 0%
- CL renal [26]: 6.5 mL/min
- Activity (Homo sapiens [27]): 16.7%
- AUC(0-inf) [28]: 8300 ng·h/mL
- Activity (Homo sapiens [29]): 0%
- Activity (Homo sapiens [30]): 0%
- Activity (Homo sapiens [31]): 0%
